The RNAGym collection of RNA variant scans (doi:10.1126/science.aae0568)
Fewer inactive variants are shown than the library holds.

B1: tRNA (parent)
chain: GUUCCGUUGGCGUAAUGGUAACGCGUCUCCCUCCUAAGGAGAAGACUGCGGGUUCGAGUCCCGUACGGAACG

Variants of: B1
Assay: yeast fitness relative to wild type (ratio to wild type); higher = fitter; tRNA-Arg(CCU), competitive growth, 37 C, YPD
Method in brief: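 The tRNA-Arg(CCU) gene variants were made by chemical synthesis with a 3% per-site mutation rate at 69 sites and inserted at the native genomic locus of Saccharomyces cerevisiae. After pooling, the strains were competed in YPD at 37°C for 24 hours in six parallel replicates. Gene amplicons from the start population and each end population were read by 100-nucleotide paired-end sequencing, and Darwinian fitness relative to wild type was taken from genotype frequency changes. Genotypes needed ≥ 100 starting reads, and estimates < 0.5 were set to 0.5.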
For G52C G63C, the yeast fitness was 0.577.
C49U C55A showed a yeast fitness of 0.557.
Variant C49U C55U has a yeast fitness of 0.649.
In the case of G52U C55A, the yeast fitness is reported as 0.555.
For G52A A57G G58A, the yeast fitness was 0.565.
In the case of G50C C62G C66U, the yeast fitness is reported as 0.968.
G51U A69C gave a yeast fitness of 0.824.
C49U A65U gave a yeast fitness of 0.91.
C49U A65C showed a yeast fitness of 0.935.
Work on G52A C62U yielded a yeast fitness of 0.765.
C55U A70G showed a yeast fitness of 0.705.
With C55A A57G U64A the yeast fitness was ≤ 0.5.
In the case of G52A G58A C60G, the yeast fitness is reported as ≤ 0.5.
G52C G67A showed a yeast fitness of 0.709.
For C49U C62G, the yeast fitness was 0.704.
For C55A U59G A65C, the yeast fitness was ≤ 0.5.
G50A A69C gave a yeast fitness of 0.74.
In the case of C49U U59C C62G, the yeast fitness is reported as 0.503.
With C49A A69U the yeast fitness was 0.681.
Work on C49A A69C yielded a yeast fitness of 0.709.
Work on C49A U53C C62G yielded a yeast fitness of 0.598.
With U54G C60G G63C the yeast fitness was ≤ 0.5.
In the case of U54G G63U, the yeast fitness is reported as ≤ 0.5.
G51C C61U gave a yeast fitness of 0.604.
U53C G67A gave a yeast fitness of 0.808.
Work on U54G G58A yielded a yeast fitness of 0.544.
In the case of C55U C61G A65G G68A, the yeast fitness is reported as 0.584.
With G56A A70C the yeast fitness was 1.06.
G56A A70G gave a yeast fitness of 0.886.
For U54A C62A, the yeast fitness was 0.595.
For U54A C62G, the yeast fitness was 0.637.
In the case of G51A C61U A65G A69C, the yeast fitness is reported as 1.07.
In the case of G50A A70C, the yeast fitness is reported as 0.823.
For G52A C66A A69U, the yeast fitness was 0.551.
In the case of U53A A70C, the yeast fitness is reported as 0.769.
With G51C C62G G68A A70U the yeast fitness was ≤ 0.5.
Work on U53G U64G A69C yielded a yeast fitness of 0.841.
Variant G51A C55G has a yeast fitness of 0.648.
For G50A C60U, the yeast fitness was 0.819.
Work on G50A C60G yielded a yeast fitness of 0.748.
C55G C66G showed a yeast fitness of 0.768.
In the case of G50U G68C, the yeast fitness is reported as 0.804.
For G52U A65G, the yeast fitness was 0.793.
G51A U59C showed a yeast fitness of 0.692.
C49G C55G C61G gave a yeast fitness of 0.558.
For U53C A57C, the yeast fitness was 0.54.
U53C A57G gave a yeast fitness of 0.79.
With C49G G56C A70C the yeast fitness was ≤ 0.5.
For C49U U54C A70C, the yeast fitness was 0.617.
With C55G U59C C60U G67U the yeast fitness was 0.548.
For C49U G58C C62G A69C, the yeast fitness was 0.559.
With G51A C61A G68C the yeast fitness was ≤ 0.5.
G50A C55U gave a yeast fitness of 0.893.
G50A C55G showed a yeast fitness of 0.514.
U54C U59G A70G showed a yeast fitness of 0.615.
Work on U53G U54A C62U yielded a yeast fitness of 0.549.
Variant C49G G67U has a yeast fitness of 0.695.
Work on C49G G67A yielded a yeast fitness of 0.908.
Variant G51C U59G has a yeast fitness of 0.508.
Variant C49A C62U C66U has a yeast fitness of 0.585.
C49A C62U gave a yeast fitness of 0.717.
In the case of C55G G68U, the yeast fitness is reported as 0.522.
Variant C49G C62A has a yeast fitness of 0.845.
C55G A69C showed a yeast fitness of 0.593.
Work on C55U C62U yielded a yeast fitness of 0.708.
For U53G G56C G67A, the yeast fitness was ≤ 0.5.
In the case of U53C A70U, the yeast fitness is reported as 0.848.
With G50C C60U C62A the yeast fitness was 0.676.
In the case of C49U U59G C60U, the yeast fitness is reported as ≤ 0.5.
For C49G A57C G67U, the yeast fitness was 0.576.
With C49U C61A the yeast fitness was 0.57.
C49U C61U gave a yeast fitness of 0.814.
C49A U64G A69C showed a yeast fitness of 0.592.
In the case of G50A U53A C61U, the yeast fitness is reported as 0.532.
With G50A A57C C66U the yeast fitness was ≤ 0.5.
Variant G52A U54A has a yeast fitness of 0.537.
In the case of G51A U64C G67C A69G, the yeast fitness is reported as 0.854.
In the case of C49G U53C C60A, the yeast fitness is reported as ≤ 0.5.
For G50C G56A, the yeast fitness was 0.635.
For G51A C60G A65C, the yeast fitness was ≤ 0.5.
In the case of U54C A57G G63C A65C, the yeast fitness is reported as ≤ 0.5.
For G52C G63C A69C, the yeast fitness was ≤ 0.5.
G52A A70U showed a yeast fitness of 0.767.
U53G A57G showed a yeast fitness of 0.584.
U54C G68C gave a yeast fitness of 0.776.
For U53A A57U C60A A70U, the yeast fitness was ≤ 0.5.
U54G C55U showed a yeast fitness of 0.511.
Variant C49U G52A has a yeast fitness of 0.748.
Variant C49G U64C has a yeast fitness of 0.972.
In the case of C49A G67C, the yeast fitness is reported as 0.825.
Work on C49G C60U yielded a yeast fitness of 0.692.
C49G G56C gave a yeast fitness of 0.641.
For C49U A65C A70G, the yeast fitness was 0.768.
With U54G U59C A69U the yeast fitness was ≤ 0.5.
In the case of U53A G67U, the yeast fitness is reported as 0.657.
U54A C62U G68A gave a yeast fitness of 0.504.
In the case of U54A C62U G68U, the yeast fitness is reported as ≤ 0.5.
In the case of C49U C55A C60A, the yeast fitness is reported as ≤ 0.5.
Work on G50C C55A A57C yielded a yeast fitness of 0.559.
In the case of C49G G68C A70C, the yeast fitness is reported as 0.623.
With C49A C61U C62A G67C the yeast fitness was ≤ 0.5.
U54A A65U gave a yeast fitness of 0.618.
U54A A65G showed a yeast fitness of 0.584.
With G51A A57U A65U G68A A70U the yeast fitness was ≤ 0.5.
For C55G U59A C62U, the yeast fitness was ≤ 0.5.
C55A C61A gave a yeast fitness of 0.579.
With G50A C62A the yeast fitness was 0.875.
With G52C C55U G63A A65U the yeast fitness was ≤ 0.5.
For C49U C60A C61A, the yeast fitness was 0.574.
Variant C49G G63C G68U has a yeast fitness of 0.522.
U53C C62U gave a yeast fitness of 0.737.
Work on U53G G63A yielded a yeast fitness of 0.553.
C49U C55U A69C gave a yeast fitness of 0.665.
For G50A A65G, the yeast fitness was 1.03.
Work on G50A A65C yielded a yeast fitness of 0.887.
In the case of U54C C61A G68U, the yeast fitness is reported as ≤ 0.5.
With G51A A57U A65U the yeast fitness was ≤ 0.5.
For C55G G56C, the yeast fitness was ≤ 0.5.
For G51A G52U C62A, the yeast fitness was ≤ 0.5.
With C49A G56C G58C the yeast fitness was ≤ 0.5.
C49A G63A showed a yeast fitness of 0.582.
With U54G A57U A65U the yeast fitness was ≤ 0.5.
Work on U54C A70G yielded a yeast fitness of 0.973.
Variant U54C A70C has a yeast fitness of 0.925.
In the case of U54A A57C, the yeast fitness is reported as 0.555.
In the case of C49G G50C A65U, the yeast fitness is reported as 0.544.
C49U U59C showed a yeast fitness of 0.91.
G56A C66G gave a yeast fitness of 0.689.
Variant C49U G63A has a yeast fitness of 0.908.
C49U G63C showed a yeast fitness of 0.703.
For U53C A57C A65U, the yeast fitness was ≤ 0.5.
Work on G50C C55G C60A yielded a yeast fitness of 0.63.
Work on G56A yielded a yeast fitness of 1.03.
With G51C U53A the yeast fitness was 0.544.
In the case of C55U G67A, the yeast fitness is reported as 0.871.
For C55U G68U, the yeast fitness was 0.64.
For C55U G68C, the yeast fitness was 0.702.
In the case of C55U G68A, the yeast fitness is reported as 0.765.
With G52C A57U A69U the yeast fitness was ≤ 0.5.
In the case of C55A C62G G67A, the yeast fitness is reported as ≤ 0.5.
For U54A A69U, the yeast fitness was 0.671.
With U54G G67C the yeast fitness was ≤ 0.5.
U54G G67A showed a yeast fitness of 0.637.
C55A U64A gave a yeast fitness of 0.619.
With G50C U59A the yeast fitness was 0.703.
With U54G G68A the yeast fitness was 0.541.
For C49U C55U C61A, the yeast fitness was ≤ 0.5.
Work on C49U U54G yielded a yeast fitness of 0.562.
Variant G50A A57C has a yeast fitness of 0.611.
For C55A A69C, the yeast fitness was 0.613.
G56A A57U gave a yeast fitness of 0.882.
Variant C49G G52C has a yeast fitness of 0.664.
For G51A G63U C66A, the yeast fitness was ≤ 0.5.
With G52C C55U A65U the yeast fitness was ≤ 0.5.
With U54C A65U the yeast fitness was 0.894.
For G51C G56A G58C, the yeast fitness was ≤ 0.5.
For C49G U53A A70G, the yeast fitness was ≤ 0.5.
With G51C C60U G63A U64G the yeast fitness was ≤ 0.5.
In the case of C55A C61U G68A A70G, the yeast fitness is reported as ≤ 0.5.
Variant G50A U54G has a yeast fitness of 0.559.
For U53C C60G, the yeast fitness was 0.784.
In the case of C49U G50A, the yeast fitness is reported as 0.93.
C49G A69U showed a yeast fitness of 0.955.
For C49G A69C, the yeast fitness was 0.766.
With C49G C55A C60U C66A the yeast fitness was ≤ 0.5.
Variant U53A C55G has a yeast fitness of 0.588.
In the case of C49U A57U U59C, the yeast fitness is reported as 0.536.
